Results from different studies.
Compare with care: the assays were run in different laboratories.
Target: Serine/threonine-protein kinase STK11 (STK11, Homo sapiens, UniProt Q15831)
Residues used in one study (Q15831 1-433): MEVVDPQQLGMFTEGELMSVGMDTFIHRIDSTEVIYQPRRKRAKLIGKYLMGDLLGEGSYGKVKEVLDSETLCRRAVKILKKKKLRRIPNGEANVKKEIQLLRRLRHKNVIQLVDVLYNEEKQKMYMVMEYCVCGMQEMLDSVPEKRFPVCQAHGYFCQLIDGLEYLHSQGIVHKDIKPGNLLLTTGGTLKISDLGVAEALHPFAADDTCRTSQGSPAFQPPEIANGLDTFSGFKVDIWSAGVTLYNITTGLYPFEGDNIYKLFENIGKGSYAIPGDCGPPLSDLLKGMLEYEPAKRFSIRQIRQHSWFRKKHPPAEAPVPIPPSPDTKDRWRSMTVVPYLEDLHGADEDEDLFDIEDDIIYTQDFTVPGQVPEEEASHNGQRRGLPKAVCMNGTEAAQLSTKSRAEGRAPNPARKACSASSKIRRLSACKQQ

Compound	effect on	method	concentration	remaining binding
CN(C)c1nccc(-c2cnn3ncccc23)n1	binding		1 µM	100%
C[C@H](c1ccc(F)cc1)N(Cc1cccc(C(=O)O)c1)C(=O)c1cnc2ccccc2c1	cell-free assay	competition with immobilised ligand	1 µM	100%
C[C@@H]1CN(c2ccc3ncc(-c4ccc5[nH]nc(C6CC6)c5c4)n3n2)C[C@H](C)O1	binding	competition with immobilised ligand	0.5 µM	94%
CC(=O)C1=C(C)N(c2cccc(C(F)(F)F)c2)C(=O)N[C@@H]1c1ccc(C#N)nc1	cell-free assay	competition with immobilised ligand	1 µM	72.8%
COc1ccnn2ncc(-c3ccnc(N(C)C)n3)c12	binding		1 µM	91%
O=C(Nc1cccnn1)N1CCC(=Cc2cccc(Oc3ccc(C(F)(F)F)cn3)c2)CC1	cell-free assay	competition with immobilised ligand	1 µM	100%
c1cncc(-c2cccc(Nc3nccc(NC4CCCCC4)n3)c2)c1	binding	competition with immobilised ligand	10 µM	100%
O=C(O)[C@H]1[C@H](Cn2nnc3ccccc3c2=O)CC[C@@H]1C(=O)c1ccc(OCCC2CCOCC2)cc1	cell-free assay	competition with immobilised ligand	1 µM	76%
CN(CCCC(F)(F)F)c1nccc(-c2cnn3ncccc23)n1	binding		1 µM	100%
CC(C)(C)c1ccc(-c2nc(CBr)nn2-c2cccc(O)c2)cc1	cell-free assay	competition with immobilised ligand	10 µM	100%
Nc1ncc2c(n1)-c1c([nH]c3ccc(C#CC4CC4)cc13)CCCC2	binding	competition with immobilised ligand	1 µM	100%
Cc1cnn2ncc(-c3ccnc(N(C)C)n3)c2c1	binding		1 µM	99%
O=C(NC[C@@H]1[C@H]2CN(C(=O)OCc3cc(C(F)(F)F)cc(C(F)(F)F)c3)C[C@@H]12)c1ccc2[nH]nnc2c1	cell-free assay	competition with immobilised ligand	1 µM	100%
FC(F)(F)Oc1cccc(-c2cnc3ccc(-c4ccncc4)nn23)c1	cell-free assay	competition with immobilised ligand	5 µM	72%
O=C(c1ccc(Nc2ncc(Cl)c(-c3cc4ccccc4s3)n2)cc1)N1CCC(N2CCCC2)CC1	binding	competition with immobilised ligand	1 µM	1.6%
CO[C@H]1CC[C@H](CNc2ccc(S(=O)(=O)NC(=O)c3ccc(N4CCN(CC5=C(c6ccc(Cl)cc6)CC(C)(C)CC5)CC4)cc3Oc3cnc4[nH]ccc4c3)cc2[N+](=O)[O-])CC1	cell-free assay	competition with immobilised ligand	1 µM	59%
O=C(NCCCN1CCOCC1)c1ccc(Nc2ncc(Cl)c(-c3ccc(Cl)s3)n2)cc1	binding	competition with immobilised ligand	1 µM	0%
C[C@@H](c1ccc(-n2cnc3c(N)ncnc32)cc1)N1CCc2nn(C)c(Cc3ccccc3)c2C1=O	binding	competition with immobilised ligand	0.1 µM	100%
O=C(NCC1CCOCC1)c1n[nH]cc1NC(=O)c1c(F)cccc1F	binding	competition with immobilised ligand	1 µM	100%
COc1cnc(Nc2cccc(S(N)(=O)=O)c2)nc1N1CCN(c2ccccc2)CC1	binding	competition with immobilised ligand	1 µM	82%
N[C@H]1CCN(c2nccc(-c3cnn4ncccc34)n2)C1	binding		1 µM	65%
O=C(c1ccc(Nc2ncc(Cl)c(-c3ccc(Cl)s3)n2)cc1)N1CCC(N2CCCC2)CC1	binding	competition with immobilised ligand	1 µM	7.2%
C[C@H]1CCN(c2nccc(-c3cnn4ncccc34)n2)C1	binding		1 µM	80%
CN(C)C(=O)Cn1cc(-c2nc([C@@](C)(c3ccc(-c4cnc(N)nc4)cc3)C3CC3)no2)cn1	cell-free assay	competition with immobilised ligand	1 µM	77%
